Data reported in ChEMBL document CHEMBL2380289, “Ligand based approach to L-type calcium channel by imidazo[2,1-b]thiazole-1,4-dihydropyridines: from heart activity to brain affinity” (J Med Chem, 2013).

test system: Ileum; assay: Relaxant activity in potassium depolarized guinea pig ileum longitudinal smooth muscle assessed as inhibition of calcium-induced contraction; format: functional, tissue-based; details: Cavia porcellus
In short: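 K⁺-depolarized (80 mM) guinea pig ileum longitudinal smooth muscle is used. Calcium-induced contraction is measured with cumulative compound addition.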

Q: For COC(=O)C1=C(C)NC(C)=C(C(=O)OC)C1c1c(-c2ccsc2)nc2sc(C)cn12, which IC50 is on record?
A: 3520 nM

Q: With COC(=O)C1=C(C)NC(C)=C(C(=O)OC)C1c1c(-c2cccnc2)nc2sccn12 as the molecule, how does the IC50 read?
A: 3550 nM

Q: Which IC50 does the source give for COC(=O)C1=C(C)NC(C)=C(C(=O)OC)C1c1c(-c2ccncc2)nc2sccn12 here?
A: 960 nM

Q: With COC(=O)C1=C(C)NC(C)=C(C(=O)OC)C1c1c(-c2cccnc2)nc2sc(C)cn12 as the molecule, how does the IC50 read?
A: 16000 nM

Q: For COC(=O)C1=C(C)NC(C)=C(C(=O)OC)C1c1c(-c2c(Cl)csc2Cl)nc2sccn12, which IC50 is on record?
A: 180 nM

test system: not listed separately; assay: Negative inotropic activity in guinea pig left atrium assessed as decrease in developed tension at 10^-5 M relative to control; format: functional, Cavia porcellus, Cardiac atrium; parameters: scale not given: the % may be the effect or the level left; details: not given

Q: Which Activity does the source give for COC(=O)C1=C(C)NC(C)=C(C(=O)OC)C1c1c(-c2cccnc2)nc2sccn12 here?
A: 25%

test system: not listed separately; assay: Negative inotropic activity in guinea pig left atrium assessed as decrease in developed tension at 10^-4 M relative to control; format: functional, Cavia porcellus, Cardiac atrium; parameters: scale not given: the % may be the effect or the level left; details: not given

Q: With COC(=O)C1=C(C)NC(C)=C(C(=O)OC)C1c1c(-c2ccsc2)nc2sc(C)cn12 as the molecule, how does the Activity read?
A: 12%

Q: With COC(=O)C1=C(C)NC(C)=C(C(=O)OC)C1c1c(-c2c(Cl)csc2Cl)nc2sccn12 as the molecule, how does the Activity read?
A: 74%

test system: not listed separately; assay: Negative chronotropic activity in guinea pig right atrium assessed as decrease in atrial rate at 5x10'-6 M relative to control; format: functional, Cavia porcellus, Cardiac atrium; parameters: scale not given: the % may be the effect or the level left; details: not given

Q: For COC(=O)C1=C(C)NC(C)=C(C(=O)OC)C1c1c(-c2c(Cl)csc2Cl)nc2sccn12, which Activity is on record?
A: 77%

test system: not listed separately; assay: Negative chronotropic activity in guinea pig right atrium assessed as decrease in atrial rate at 10^-4 M relative to control; format: functional, Cavia porcellus, Cardiac atrium; parameters: scale not given: the % may be the effect or the level left; details: not given
In short: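 The read-out is decrease in rate of spontaneously beating isolated guinea pig right atrium at 10⁻⁴ M. It is expressed as percent change from control, n = 7−8.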

Q: For COC(=O)C1=C(C)NC(C)=C(C(=O)OC)C1c1c(-c2ccsc2)nc2sc(C)cn12, which Activity is on record?
A: 85%

Q: For COC(=O)C1=C(C)NC(C)=C(C(=O)OC)C1c1c(-c2cccnc2)nc2sccn12, which Activity is on record?
A: 98%

test system: Ileum; assay: Relaxant activity in potassium depolarized guinea pig ileum longitudinal smooth muscle assessed as inhibition of calcium-induced contraction at 5x10'-5 M relative to control; format: functional, Cavia porcellus; parameters: scale not given: the % may be the effect or the level left; details: not given

Q: Which Activity does the source give for COC(=O)C1=C(C)NC(C)=C(C(=O)OC)C1c1c(-c2cccnc2)nc2sc(C)cn12 here?
A: 83%

species on record: Cavia porcellus; assay: Displacement of [3H]-PN200-110 from L-type calcium channel in Hartley guinea pig atrial membrane at 100 uM after 90 mins relative to control; format: cell membranes; details: Cardiac atrium

Q: For COC(=O)C1=C(C)NC(C)=C(C(=O)OC)C1c1c(-c2cccnc2)nc2sc(C)cn12, which %max is on record?
A: 52%

target: not listed separately; assay: Displacement of [3H]-PN200-110 from L-type calcium channel in Hartley guinea pig atrial membrane after 90 mins; format: cell membranes, Cavia porcellus, Cardiac atrium; details: not given
In short: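 Guinea pig atrial membranes are labelled at the 1,4-DHP site with (+)-[5-methyl-3H]PN200-110 at 0.5 nM. Competitor is added over 0.001−100 μM from 10⁻² M DMSO stocks diluted in buffer. Results are given as IC50 and Ki, mean ± SEM. Student's t-test is applied with P<0.001.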

Q: What does the source list for COC(=O)C1=C(C)NC(C)=C(C(=O)OC)C1c1c(-c2cccnc2)nc2sc(C)cn12?
A: IC50: 22 nM; Ki: 4.8 nM

test system: not listed separately; assay: Negative chronotropic activity in guinea pig right atrium assessed as decrease in atrial rate at 10^-5 M relative to control; format: functional, Cavia porcellus, Cardiac atrium; parameters: scale not given: the % may be the effect or the level left; details: not given

Q: Which Activity does the source give for COC(=O)C1=C(C)NC(C)=C(C(=O)OC)C1c1c(-c2ccncc2)nc2sccn12 here?
A: 25%

test system: not listed separately; assay: Negative chronotropic activity in guinea pig right atrium assessed as decrease in atrial rate at 5x10'-5 M relative to control; format: functional, Cavia porcellus, Cardiac atrium; parameters: scale not given: the % may be the effect or the level left; details: not given

Q: For COC(=O)C1=C(C)NC(C)=C(C(=O)OC)C1c1c(-c2cccnc2)nc2sc(C)cn12, which Activity is on record?
A: 86%

test system: not listed separately; assay: Negative inotropic activity in guinea pig left atrium assessed as decrease in developed tension; format: functional, tissue-based; details: Cavia porcellus, Cardiac atrium
In short: (§1)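 Isolated guinea pig atria are used, with left atria driven at 1 Hz. Compounds are added cumulatively. EC50 is derived from log concentration−response curves by Litchfield–Wilcoxon probit analysis, n = 6−7. EC50 is not calculated when the maximal effect is below 50%.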

Q: For COC(=O)C1=C(C)NC(C)=C(C(=O)OC)C1c1c(-c2c(Cl)csc2Cl)nc2sccn12, which EC50 is on record?
A: 46 nM

test system: Ileum; assay: Relaxant activity in potassium depolarized guinea pig ileum longitudinal smooth muscle assessed as inhibition of calcium-induced contraction at 5x10'-7 M relative to control; format: functional, Cavia porcellus; parameters: scale not given: the % may be the effect or the level left; details: not given

Q: With COC(=O)C1=C(C)NC(C)=C(C(=O)OC)C1c1c(-c2c(Cl)csc2Cl)nc2sccn12 as the molecule, how does the Activity read?
A: 95%

test system: Ileum; assay: Relaxant activity in potassium depolarized guinea pig ileum longitudinal smooth muscle assessed as inhibition of calcium-induced contraction at 5x10'-6 M relative to control; format: functional, Cavia porcellus; parameters: scale not given: the % may be the effect or the level left; details: not given

Q: With COC(=O)C1=C(C)NC(C)=C(C(=O)OC)C1c1c(-c2ccncc2)nc2sccn12 as the molecule, how does the Activity read?
A: 90%

test system: not listed separately; assay: Selectivity ratio of EC50 for negative chronotropic activity in guinea pig right atrium to EC50 for negative inotropic activity in guinea pig left atrium; format: functional, Cavia porcellus, Cardiac atrium; details: not given

Q: With COC(=O)C1=C(C)NC(C)=C(C(=O)OC)C1c1c(-c2c(Cl)csc2Cl)nc2sccn12 as the molecule, how does the “Ratio EC50” value read?
A: 47

test system: HEK293; assay: Displacement of [3H]-PN200-110 from voltage-gated calcium channel subunit alpha Cav1.2a (unknown origin) expressed in HEK293 cells at 100 uM after 90 mins by liquid scintillation counting analysis relative to control; format: cell-based; details: Homo sapiens

Q: For COC(=O)C1=C(C)NC(C)=C(C(=O)OC)C1c1c(-c2cccnc2)nc2sc(C)cn12, which %max is on record?
A: < 50%

species on record: Cavia porcellus; assay: Displacement of [3H]-PN200-110 from L-type calcium channel in Hartley guinea pig ventricular membrane […] after 90 mins relative to control; details: not given

Q: With COC(=O)C1=C(C)NC(C)=C(C(=O)OC)C1c1c(-c2cccnc2)nc2sc(C)cn12 as the molecule, how does the %max read?
A: < 50%

test system: Aorta; assay: Relaxant activity in potassium depolarized guinea pig aortic strips assessed as inhibition of calcium-induced contraction at 10^-4 M relative to control; format: functional, Cavia porcellus; parameters: scale not given: the % may be the effect or the level left; details: not given
In short: (§2)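 Guinea pig aortic strips and ileum longitudinal smooth muscle are depolarized with 80 mM K⁺. The read-out is percent inhibition of calcium-induced contraction. Aorta is tested at 10⁻⁴ M and ileum at 10⁻⁵ M.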

Q: With COC(=O)C1=C(C)NC(C)=C(C(=O)OC)C1c1c(-c2ccsc2)nc2sc(C)cn12 as the molecule, how does the Activity read?
A: 6%

Q: Which Activity does the source give for COC(=O)C1=C(C)NC(C)=C(C(=O)OC)C1c1c(-c2cccnc2)nc2sccn12 here?
A: 36%

Q: Which Activity does the source give for COC(=O)C1=C(C)NC(C)=C(C(=O)OC)C1c1c(-c2ccncc2)nc2sccn12 here?
A: 14%

test system: Ileum; assay: Relaxant activity in potassium depolarized guinea pig ileum longitudinal smooth muscle assessed as inhibition of calcium-induced contraction at 10^-5 M relative to control; format: functional, Cavia porcellus; parameters: scale not given: the % may be the effect or the level left; details: not given; in short: as §2

Q: With COC(=O)C1=C(C)NC(C)=C(C(=O)OC)C1c1c(-c2ccsc2)nc2sc(C)cn12 as the molecule, how does the Activity read?
A: 74%

Q: With COC(=O)C1=C(C)NC(C)=C(C(=O)OC)C1c1c(-c2cccnc2)nc2sccn12 as the molecule, how does the Activity read?
A: 91%

test system: not listed separately; assay: Negative chronotropic activity in guinea pig right atrium assessed as decrease in atrial rate; format: functional, tissue-based; details: Cavia porcellus, Cardiac atrium; in short: as §1

Q: Which EC50 does the source give for COC(=O)C1=C(C)NC(C)=C(C(=O)OC)C1c1c(-c2ccsc2)nc2sc(C)cn12 here?
A: 2300 nM

Q: Which EC50 does the source give for COC(=O)C1=C(C)NC(C)=C(C(=O)OC)C1c1c(-c2cccnc2)nc2sccn12 here?
A: 28400 nM

Q: For COC(=O)C1=C(C)NC(C)=C(C(=O)OC)C1c1c(-c2cccnc2)nc2sc(C)cn12, which EC50 is on record?
A: 12500 nM

Q: For COC(=O)C1=C(C)NC(C)=C(C(=O)OC)C1c1c(-c2c(Cl)csc2Cl)nc2sccn12, which EC50 is on record?
A: 2160 nM

target: not listed separately; assay: Displacement of [3H]-PN200-110 from L-type calcium channel dihydropyridine binding site in Wistar rat cortex homogenate after 60 mins by liquid scintillation spectometric analysis; format: tissue-based; details: not given
In short: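 Competition binding on rat cortex homogenate with (+)-[5-methyl-3H]PN200-110. Compounds are dissolved in DMSO as 10⁻² M stocks and diluted in buffer. Six displacer concentrations are tested, each in triplicate. IC50 is obtained by −log probit analysis and Ki by the Prusoff method. Values are mean ± SEM of 3−5 separate experiments done in triplicate.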

Q: For COC(=O)C1=C(C)NC(C)=C(C(=O)OC)C1c1c(-c2cccnc2)nc2sc(C)cn12, which IC50 is on record?
A: 100 nM

Q: And the Ki?
A: 59 nM

test system: not listed separately; assay: Negative inotropic activity in guinea pig left atrium assessed as decrease in developed tension at 10^-6 M relative to control; format: functional, Cavia porcellus, Cardiac atrium; parameters: scale not given: the % may be the effect or the level left; details: not given

Q: Which Activity does the source give for COC(=O)C1=C(C)NC(C)=C(C(=O)OC)C1c1c(-c2ccncc2)nc2sccn12 here?
A: 46%

Q: For COC(=O)C1=C(C)NC(C)=C(C(=O)OC)C1c1c(-c2cccnc2)nc2sc(C)cn12, which Activity is on record?
A: 18%

species on record: Rattus norvegicus; assay: Displacement of [3H]-PN200-110 from L-type calcium channel dihydropyridine binding site in Wistar rat cortex homogenate at 100 uM after 60 mins by liquid scintillation spectometric analysis relative to control; format: tissue-based; details: not given
In short: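 Binding on rat cortex homogenate using (+)-[5-methyl-3H]PN200-110. The read-out is percent of maximal radioligand displacement at 100 μM test compound. Compounds are made up as 10⁻² M DMSO stocks and diluted in buffer. Values are from 3−5 separate experiments done in triplicate.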

Q: With COC(=O)C1=C(C)NC(C)=C(C(=O)OC)C1c1c(-c2cccnc2)nc2sc(C)cn12 as the molecule, how does the %max read?
A: 70%

test system: Aorta; assay: Relaxant activity in potassium depolarized guinea pig aortic strips assessed as inhibition of calcium-induced contraction at 5x10'-5 M relative to control; format: functional, Cavia porcellus; parameters: scale not given: the % may be the effect or the level left; details: not given

Q: For COC(=O)C1=C(C)NC(C)=C(C(=O)OC)C1c1c(-c2cccnc2)nc2sc(C)cn12, which Activity is on record?
A: 19%

Q: With COC(=O)C1=C(C)NC(C)=C(C(=O)OC)C1c1c(-c2c(Cl)csc2Cl)nc2sccn12 as the molecule, how does the Activity read?
A: 22%
